# Screens (PubChem BioAssay)
# hERG protect = hERG rescue from dofetilide block, primary screen, cell-based, CHO-hERG, FluxOR thallium flux, dofetilide IC70; Voltage-gated inwardly rectifying potassium channel KCNH2 (Homo sapiens), Q12809; dofetilide IC70 present; hit rate 0.51% among 310,000; activation (rescue from dofetilide block), less the hit threshold, % at 10 µM;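 active = activation above the mean of controls blocked by dofetilide plus 5 SD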;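 also: thallium influx through hERG after potassium depolarization seen as dye fluorescence rise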
# KCC2 mod = KCC2 cotransporter modulators, thallium flux, primary screen, cell-based, HEK293 KCC2, FluoZin-2 fluorescence, MLSMR; B-score of Tl+ flux slope (higher = more flux/activation; lower = inhibition) at 10 µM; AID 1456, 2008; Solute carrier family 12 member 5 (Homo sapiens), Q9H2X9; KCC2 cells, thallium flux FluoZin-2 fluorescence; hit rate 2.2% among 190,000;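 active = thallium flux slope and its plate-corrected score both differing from the plate sample mean at a set confidence after two filtering rounds, in either direction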;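 also: slope of fluorescence scaled to starting intensity during 10 to 20 s after thallium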
# KCNQ1 pot = potentiators or activators of KCNQ1 channel, primary screen, cell-based, thallium flux, high-throughput; CHO-K1 KCNQ1, thallium flux FluxOR fluorescence; hits give high values; B-score at 10 µM; hit rate 0.35% among 310,000; AID 2648, 2010;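 active = fluorescence ratio B-score, a plate-corrected score, at least three library SD, with initial intensity B-score within 5 SD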
#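 Assay system: stable KCNQ1 CHO-K1 line; medium: assay buffer, equal DMSO in all wells; timing: 90 min dye loading and 20 min compound exposure, both at room temperature; technique: kinetic FluxOR thallium fluorescence, 10-s 1-Hz baseline, 110-s post-stimulus read; read-out basis: B score of baseline-normalized fluorescence ratio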
# KCNQ1 inh = inhibitors of human KCNQ1 channel, primary screen, cell-based, thallium flux, high-throughput; CHO-K1 KCNQ1, FluxOR thallium flux fluorescence; hits give high values; hit rate 1.3% among 310,000; AID 2642, 2010; Potassium voltage-gated channel subfamily KQT member 1 (Homo sapiens), P51787; B-score at 10 µM;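 active = compounds whose thallium flux B-score, printed positive for inhibition, exceeds three library SD while starting fluorescence stays within three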;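 also: channel opened by potassium depolarization with thallium stimulus after 20 min compound exposure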
# KCNK9 block = KCNK9 potassium channel inhibitors, primary screen, HEK293 cells, thallium flux; Potassium channel subfamily K member 9 (Homo sapiens), Q9NPC2; FluxOR thallium flux fluorescence; hits give low values; B-score at 10 µM; hit rate 1.2% among 310,000; AID 488922, 2010;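 active = ratio B-score over 3 SD below the library mean, with starting fluorescence within 5 SD of its mean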;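 also: negative B-score means less thallium flux so channel inhibition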
# Target sequence (Q9NPC2 whole entry, looked up): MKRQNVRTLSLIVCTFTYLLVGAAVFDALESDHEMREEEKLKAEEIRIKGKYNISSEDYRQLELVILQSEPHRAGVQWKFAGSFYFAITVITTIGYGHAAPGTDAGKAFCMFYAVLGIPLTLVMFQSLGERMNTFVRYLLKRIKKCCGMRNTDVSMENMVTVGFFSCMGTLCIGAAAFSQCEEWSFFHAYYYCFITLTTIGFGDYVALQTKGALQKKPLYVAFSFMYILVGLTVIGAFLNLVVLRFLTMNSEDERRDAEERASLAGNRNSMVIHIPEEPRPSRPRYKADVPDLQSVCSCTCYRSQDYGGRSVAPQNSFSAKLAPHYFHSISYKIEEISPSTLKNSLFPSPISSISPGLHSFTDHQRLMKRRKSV
# KCNK3 block = human KCNK3 channel inhibitors, primary screen, CHO cells, FluxOR thallium flux, B-score; Potassium channel subfamily K member 3 (Homo sapiens), O14649; FluxOR fluorescence; hits give low values; B-score at 10 µM; hit rate 0.84% among 340,000; AID 602410, 2012;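 active = B-score under library mean minus 4 SD, starting fluorescence ratio at most library mean plus 5 SD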;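 also: more negative B-score means stronger inhibition of thallium flux through KCNK3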
# Target sequence (O14649 whole entry, looked up): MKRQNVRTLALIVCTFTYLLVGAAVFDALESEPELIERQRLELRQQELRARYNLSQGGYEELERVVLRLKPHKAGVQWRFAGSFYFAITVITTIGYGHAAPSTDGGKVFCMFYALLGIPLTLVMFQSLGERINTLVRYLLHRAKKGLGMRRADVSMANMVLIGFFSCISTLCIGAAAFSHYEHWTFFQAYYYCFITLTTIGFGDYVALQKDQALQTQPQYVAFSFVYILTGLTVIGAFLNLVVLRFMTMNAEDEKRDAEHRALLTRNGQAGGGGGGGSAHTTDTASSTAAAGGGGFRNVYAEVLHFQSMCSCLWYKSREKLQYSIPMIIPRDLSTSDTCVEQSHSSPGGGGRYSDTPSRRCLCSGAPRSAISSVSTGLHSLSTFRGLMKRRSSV
# KCC2 sec1 = KCC2 modulators in sodium-free buffer, confirmation, cell-based, HEK293 KCC2, thallium flux, secondary assay | normalised thallium flux (F/F0 slope) at 10 µM | AID 1713, 2009 | FluoZin2 fluorescence; hits give high values | shares compounds with KCC2 mod | hit rate 15% among 3,700;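 active = thallium flux slope above the same plate's solvent-only control mean plus 3 SD; inconclusive = the two replicate wells disagree; inactive = no significant difference from solvent-only control wells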
# KCC2 bumet counter = thallium flux persisting under bumetanide in KCC2 cells, confirmation, counter-screen for KCC2 modulator project, cell-based, HEK293 KCC2, FluoZin2, secondary assay 3; hit rate 49% among 3,700; HEK293-KCC2 + bumetanide/ouabain; hits give high values; normalized thallium flux at 10 µM; shares compounds with KCC2 mod; AID 1714, 2009;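 active = thallium entry rate above the same plate's blocked-transporter control wells by more than 3 SD; inconclusive = the two repeat wells disagree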;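 also: raw slope of fluorescence over initial fluorescence between 10 and 20 s after thallium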
# KCC2 secondary2 = KCC2 modulators without ouabain present, confirmation, cell-based, HEK293 KCC2, thallium flux, FluoZin2, secondary assay 2; thallium flux FluoZin2 fluorescence; actives lie on both sides; F/F0 rise rate, 10–20 s post-thallium; normalized thallium flux at 10 µM; AID 1715, 2009; hit rate 23% among 3,700; shares compounds with KCC2 mod;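 active = thallium flux slope more than 3 SD above or below the plate's solvent-only control mean, mostly below; inconclusive = the two repeat wells disagreed; inactive = no significant shift from solvent-only controls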;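 also: raw slope with 0.1% DMSO as baseline and bumetanide as block control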
# HEK293 Tl flux = thallium flux modulation in parental HEK cells, confirmation, counter-screen for KCC2 modulator project, cell-based, counterscreen 1; hit rate 46% among 3,700; shares compounds with KCC2 mod; thallium flux rate (normalised fluorescence) at 10 µM; AID 1716, 2009; HEK293 parental cells, thallium flux FluoZin2, ouabain; baseline-ratio fluorescence slope, 10–20 s after thallium;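 active = thallium flux rate significantly above the same plate's solvent-only control wells, beyond their mean plus 3 SD; inconclusive = the two replicate wells gave conflicting results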
# KCC2 ouabain = KCC2 inhibitors and activators, ouabain retest, confirmation, HEK-KCC2 cells. AID 1717, 2009. HEK293-KCC2, thallium flux FluoZin2 fluorescence; bidirectional: low = inhibitor, high = activator. hit rate 48% among 3,700. raw Tl+ flux slope (below DMSO = inhibition, above = activation) at 10 µM. shares compounds with KCC2 mod;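 active = thallium flux slope beyond 3 SD from same-plate DMSO control mean in most replicates, usually higher, sometimes lower; inconclusive = repeat tests gave conflicting results; inactive = no significant difference from controls in most replicates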;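 also: slope of initial-normalized fluorescence between seconds 10 and 20 after thallium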
# HEK293 Tl flux2 = native HEK Tl+ uptake effects, second counter-screen – HEK cells, counterscreen 2, counter-screen for KCC2 modulator project, confirmation; shares compounds with KCC2 mod; HEK293 parental, thallium flux FluoZin-2 fluorescence slope; thallium flux slope at 10 µM; hit rate 33% among 3,700; AID 1718, 2009;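 active = thallium flux slope above the same plate's solvent-control mean plus 3 SD in both duplicate wells; inconclusive = duplicate wells that disagreed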;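 also: run without ouabain in cells lacking the KCC2 cotransporter; slope of fluorescence scaled to its starting value between 10 and 20 s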
# An asterisk follows results filed as active; i = inactive; ? = inconclusive; . = not tested or not shown. Only some compounds are listed: those with a hit (about 4.1% of all), similar ones and a draw of the others.
SMILES,hERG protect,KCC2 mod,KCNQ1 pot,KCNQ1 inh,KCNK9 block,KCNK3 block,KCC2 sec1,KCC2 bumet counter,KCC2 secondary2,HEK293 Tl flux,KCC2 ouabain,HEK293 Tl flux2
O=C1OC(Nc2ccc(F)cc2F)c2ccccc21 (stereo not given),-6,.,i,i,i,i,0.0066,0.005,0.027,0.0077,0.019,0.011
C=C(C)CNC(=S)N=Nc1c(O)[nH]c2ccc([N+](=O)[O-])cc12,-10,14*,i,i,i,i,0.0076,0.021*,0.033,0.024*,0.027*,0.014*
S=C(NCc1ccc2[nH]c3c(c2c1)CCCC3)Nc1ccccc1Cl,-11,0.88,i,i,i,i,.,.,.,.,.,.
Cc1cc(C(=O)Nc2cc(C)n(Cc3ccc(Cl)cc3)n2)no1,-6,-1.8,i,i,i,i,.,.,.,.,.,.
FC(F)(F)c1cccc(NCc2n[nH]c(=S)n2C2CCCCC2)c1,-18,5.9*,i,i,i,i,0.009,0.019*,0.035,?,?,0.011
Cc1cc(Cn2ccnc2)c(C)c([N+](=O)[O-])c1Cn1ccnc1,-5,.,i,i,i,i,.,.,.,.,.,.
O=C(CSc1nnc(Cc2ccccc2)o1)c1ccc(F)cc1,-4,-4.3*,i,i,i,i,0.005,?,0.022*,0.0074,?,0.01
COc1ccc(N(CC(=O)NCc2ccncc2)S(=O)(=O)c2ccc(C)c([N+](=O)[O-])c2)cc1,-8,0.15,i,i,i,i,.,.,.,.,.,.
Cc1cc(NC(=O)CSc2nc3ccccc3c(=O)n2Cc2ccc(F)cc2)no1,-9,3.5*,i,i,i,i,0.011,0.019*,0.035,?,?,?
CCN1C(c2ccc(F)cc2)=CS/C1=C(\C#N)c1nnc2n1-c1ccccc1SC2,-4,-5.1*,i,i,i,i,0.0084,0.0048,0.034,0.0078,0.015*,0.012
COc1ccc(O)c(CN2CCCC(C(=O)Nc3cccc(-n4cccn4)c3)C2)c1 (stereo not given),-10,.,i,i,i,i,.,.,.,.,.,.
Cc1cc(C)c2c(c1)CC(C)(C)CC2=O,.,.,.,.,.,i,.,.,.,.,.,.
O=c1ncn(-c2cccc(Cl)c2)c2ccccc12,-10,.,i,i,i,i,.,.,.,.,.,.
CCc1cccc(CC)c1NC(=S)NCCc1c(C)[nH]c2ccccc12,-12,-3.8*,i,i,i,i,0.0085,?,0.033,?,0.021,0.01
CN1C(c2ccc(F)cc2)=CS/C1=C(/C#N)c1nnc(N2CCOCC2)n1-c1ccccc1,-10,-2.1,i,i,i,i,.,.,.,.,.,.
O=C(NC(=S)NNC(=O)c1cccs1)c1ccco1,-17,3.6*,i,i,i,i,0.018*,0.029*,0.038,0.019*,0.036*,0.013*
COc1cc(NC(=O)C[n+]2ccc(C(=O)c3ccccc3)cc2)cc(OC)c1,.,.,.,.,.,i,.,.,.,.,.,.
O=C(NCc1ccc(F)cc1)C(=O)Nc1nc(C23CC4CC(CC(C4)C2)C3)cs1,4.9*,8.9*,i,i,i,i,0.0054,0.038*,0.033,0.021*,0.034*,0.018*
COc1cccc(NC(=O)COC(=O)c2nc3nccc(C)n3n2)c1,-11,-5.4*,i,i,i,i,0.0077,0.0042,0.03,?,0.018,0.011
Cc1ccc(N=Cc2c(C)[nH]n(-c3ccccc3)c2=O)nc1,-9,13*,i,i,i,i,0.011,0.02*,0.032,0.024*,0.026*,0.012
CCOc1ccc(C(=O)NC(=S)N2CCN(c3ccc(C(F)(F)F)cc3[N+](=O)[O-])CC2)cc1,-5,-0.59,i,i,i,i,.,.,.,.,.,.
CCN(CC)CC#CCC(O)(c1ccccc1)C1CCCCC1 (stereo not given),-19,-0.68,i,i,i,i,.,.,.,.,.,.
Cc1[nH]c2ccccc2c1/C=N/NC(N)=S,-12,-0.69,i,i,i,i,.,.,.,.,.,.
CC(C)CN(C(=O)CSc1nc2ccccc2[nH]1)C1CCS(=O)(=O)C1 (stereo not given),.,.,.,.,.,i,.,.,.,.,.,.
COc1ccccc1Oc1ccc(N/C=C/C(=O)c2ccco2)cc1,-8,0.37,i,i,i,i,.,.,.,.,.,.
Cc1noc(C)c1C(=O)Nc1nc2ccccc2s1,.,.,.,.,.,i,.,.,.,.,.,.
COC(=O)COc1c(Cl)cc(Cl)c2ccc(C)nc12,-12,6.2*,i,i,i,i,0.016,0.011*,0.03,0.011*,0.019,0.014*
